# ChEMBL document CHEMBL1147868, “Synthesis of novel triazole derivatives as inhibitors of cytochrome P450 14alpha-demethylase (CYP51)” (2007)
# Columns and labels:
# Assay type in all cases: functional
# [1] = tested on: Candida parapsilosis; assay: Antifungal activity against Candida parapsilosis ATCC 0306392 after 7 days by micro-broth dilution method; conditions: Lodderomyces parapsilosis, ATCC 0306392, 168 h
# Method in brief: (§1)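 Micro-broth dilution followed NCCLS methods, using an ATCC standard quality-control strain for C. parapsilosis and a clinical isolate for C. tropicalis. Compounds were dissolved in DMSO, serially diluted in growth medium and incubated at 35 C. MIC80 was the first well with about 80% growth reduction compared with the drug-free well.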
# [2] = tested on: Candida albicans; assay: Antifungal activity against Candida albicans ATCC Y0109 after 24 hrs by micro-broth dilution method
# Method in brief: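 An ATCC standard quality-control strain was included in each run of an NCCLS micro-broth dilution assay. Compounds were dissolved in DMSO, serially diluted in growth medium and incubated at 35 C. Reading was at 24 h, and MIC80 was the first well showing roughly 80% growth reduction versus the drug-free control.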
# [3] = tested on: Candida tropicalis; assay: Antifungal activity against Candida tropicalis after 7 days by micro-broth dilution method; conditions: 168 h; method in brief: as §1
# [4] = tested on: Cryptococcus neoformans; assay: Antifungal activity against Cryptococcus neoformans ATCC BLS108 after 72 hrs by micro-broth dilution method
# Method in brief: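 This ATCC standard quality-control strain was tested in every assay by NCCLS microdilution. Test agents were dissolved in DMSO and serially diluted in growth medium. Cultures were incubated at 35 C and read at 72 h. MIC80 was the first well with approximately 80% reduced growth relative to the drug-free well.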
# [5] = tested on: Aspergillus fumigatus; assay: Antifungal activity against Aspergillus fumigatus after 7 days by micro-broth dilution method; conditions: 168 h
# Method in brief: (§2)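 Clinical isolates supplied by a hospital were tested by NCCLS broth microdilution. Compounds were dissolved in DMSO, serially diluted in growth medium, inoculated and incubated at 35 C. Growth was read at 7 days for filamentous fungi. MIC80 was taken as the first well with about 80% less growth than the drug-free well.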
# [6] = tested on: Trichophyton rubrum; assay: Antifungal activity against Trichophyton rubrum after 7 days by microbroth dilution method; conditions: 168 h; method in brief: as §2
# [7] = tested on: Fonsecaea compacta; assay: Antifungal activity against Fonsecaea compacta after 7 days by micro-broth dilution method; conditions: 168 h; method in brief: as §2
# [8] = tested on: Microsporum; assay: Antifungal activity against Microsporum gypseum after 7 days by micro-broth dilution method; conditions: 168 h; method in brief: as §2
Compound,MIC80 [1] [µg/mL],MIC80 [2] [µg/mL],MIC80 [3] [µg/mL],MIC80 [4] [µg/mL],MIC80 [5] [µg/mL],MIC80 [6] [µg/mL],MIC80 [7] [µg/mL],MIC80 [8] [µg/mL]
COc1cc(C(=O)Nc2ccc(N3CCN(CC(O)(Cn4cncn4)c4ccc(F)cc4F)CC3)c(F)c2)cc(OC)c1OC (stereo not drawn),0.0625,0.25,0.0625,1,4,> 64,4,1
C[C@@H]1[C@H](O)[C@@H](C)/C=C/C=C/C=C/C=C/C=C/C=C/C=C/[C@H](O[C@@H]2O[C@H](C)[C@@H](O)[C@H](N)[C@@H]2O)C[C@@H]2O[C@](O)(C[C@@H](O)C[C@@H](O)[C@H](O)CC[C@@H](O)C[C@@H](O)CC(=O)O[C@H]1C)C[C@H](O)[C@H]2C(=O)O [AMPHOTERICIN B],0.0152,1,0.0625,1,4,1,16,0.0039
O=C(Nc1ccc(N2CCN(CC(O)(Cn3cncn3)c3ccc(F)cc3F)CC2)c(F)c1)c1ccc(OC(F)(F)F)cc1 (stereo not drawn),0.0625,0.0152,0.0625,0.25,1,0.0625,0.0625,0.0625

# Next, values leading:
MIC80 [1] [µg/mL],MIC80 [2] [µg/mL],MIC80 [3] [µg/mL],MIC80 [4] [µg/mL],MIC80 [5] [µg/mL],MIC80 [6] [µg/mL],MIC80 [7] [µg/mL],MIC80 [8] [µg/mL],Compound
0.0625,0.0152,0.0625,1,1,0.0152,1,0.0625,O=C(Nc1ccc(N2CCN(CC(O)(Cn3cncn3)c3ccc(F)cc3F)CC2)c(F)c1)c1ccccc1[N+](=O)[O-] (stereo not drawn)
0.0625,0.0625,0.0625,0.25,4,0.0625,0.25,0.25,O=C(Nc1ccc(N2CCN(CC(O)(Cn3cncn3)c3ccc(F)cc3F)CC2)c(F)c1)c1cccc(Br)c1 (stereo not drawn)
0.0039,0.0152,0.0152,0.0152,1,0.25,0.0625,0.0152,O=C(Nc1ccc(N2CCN(CC(O)(Cn3cncn3)c3ccc(F)cc3F)CC2)c(F)c1)c1ccc(F)cc1 (stereo not drawn)
